# Results from publication PMC4130341 (Journal of nuclear medicine : official publication, Society …, 2013).
# Bridge positions count the residues as written; N and C are the ends. Peptide text beside a SMILES is read from it. * marks the point of attachment. Benzoyl(4-F) = O=C(c1ccc(F)cc1)*
# Experiments:
# [1] = test system: BxPC3 (integrin αvβ6–positive) tumors; assay: Excised tissue biodistribution; type: in vivo, mice; conditions: γ-counter, mean ± SD
# Procedure, shortened: (§1)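 Tumors were grown as subcutaneous shoulder xenografts (10^7 BxPC3 or HEK-293 cells) in 6-wk female nu/nu mice to 10 mm diameter. Isoflurane-anaesthetised mice received 2–3 MBq of 18F-fluorobenzoate peptide by tail vein and were euthanised at 0.5 or 2 h. Weighed tissues were γ-counted and expressed as decay-corrected %ID/g, mean ± SD. Group sizes: BxPC3 3 (0.5 h), 4–5 (2 h); 293 3 (0.5 h), 3–4 (2 h); nontumor 6 (0.5 h), 8 (2 h).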
# BxPC3 tumors = assay: Coinjection study with unlabeled peptide, excised tissue biodistribution; type: in vivo, mice; conditions: 250 µg unlabeled S02 coinjected
# [2] = test system: 293 (integrin αvβ6–negative) tumors; assay: Excised tissue biodistribution; type: in vivo, mice; conditions: γ-counter, mean ± SD
# Procedure, shortened: as §1
# [3] = test system: BxPC3 (integrin αvβ6–positive) pancreatic adenocarcinoma xenografted tumors; assay: Small-animal PET, static scans, BxPC3 xenografts; type: in vivo, mice; conditions: mean ± SD
# Procedure, shortened: (§2)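 Nu/nu female mice (6 wk) carried BxPC3 shoulder xenografts of 10 mm diameter. Under isoflurane they were dosed intravenously (tail vein) with 2–3 MBq of 18F-fluorobenzoate-labelled peptide. Rodent microPET 5-min static scans were taken at 0.5, 1 and 2 h. Tumor, kidney, liver and hind-leg muscle signals were quantified, given as mean ± SD (n = 4–5 per tracer) and compared by 2-tailed t test, P < 0.05.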
# [4] = Small-animal PET, static scans, BxPC3 xenografts; type: in vivo, mice; conditions: female, nu/nu, mouse, iv, total radioactivity
# Procedure, shortened: as §2
# [5] = test system: BxPC3 xenografted tumors; heart (blood) radioactivity; assay: Dynamic PET; type: in vivo; conditions: from radioactivity in the heart, 10-min dynamic PET, mice, tail vein
# Procedure, shortened: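 Female nu/nu mice (6 wk) received 10^7 BxPC3 or HEK-293 cells subcutaneously in the shoulder and grew tumors to 10 mm diameter. Under isoflurane, mice got 2–3 MBq of 18F-fluorobenzoate-labelled peptide by tail vein. A 10-min dynamic scan was acquired on a rodent microPET. Mean signal in ellipsoid regions of interest was quantified.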
smiles,measurement,setting,value
"CC[C@H](C)[C@@H]1NC(=O)[C@@H]2CSSC[C@H](NC(=O)CNC(=O)c3ccc(F)cc3)C(=O)N[C@@H](CCCNC(=N)N)C(=O)N[C@@H](CO)C(=O)N[C@@H](CC(C)C)C(=O)N[C@@H](C)C(=O)N[C@@H](CCCNC(=N)N)C(=O)N[C@@H]([C@@H](C)O)C(=O)N[C@@H](CC(=O)O)C(=O)N[C@@H](CC(C)C)C(=O)N[C@@H](CC(=O)O)C(=O)N[C@@H](Cc3c[nH]cn3)C(=O)N[C@@H](CC(C)C)C(=O)N[C@@H](CCCNC(=N)N)C(=O)NCC(=O)N[C@@H](CCCNC(=N)N)C(=O)N[C@H]3CSSC[C@H](NC1=O)C(=O)N[C@@H](CC(C)C)C(=O)N[C@@H](CCC(=O)O)C(=O)N[C@@H](CC(N)=O)C(=O)NCC(=O)N[C@@H](Cc1ccccc1)C(=O)N[C@H](C(=O)NCC(=O)O)CSSC[C@H](NC(=O)[C@H](CC(=O)O)NC(=O)[C@H](CO)NC(=O)[C@H](CC(=O)O)NC(=O)[C@H](CO)NC(=O)[C@H](CO)NC3=O)C(=O)N[C@@H](CC(C)C)C(=O)N[C@@H](C)C(=O)N[C@@H](CCC(=O)O)C(=O)N2 [^18F-fluorobenzoate-S02] ({Benzoyl(4-F)}-GCRSLARTDLDHLRGRCSSDSDCLAECICLENGFCG-OH; disulfide 2-27, 17-29, 23-35; C-terminus assumed)","tumor uptake, excised tissue, BxPC3","[1]; 0.5 h after injection, n = 3",0.71 ± 0.13 %ID/g
same,"tumor uptake, excised tissue, BxPC3","[1]; 2 h after injection, n = 4–5",0.24 ± 0.06 %ID/g
same,effect of unlabeled peptide coinjection on tumor uptake,BxPC3 tumors,does not demonstrate tumor uptake reduction
same,"tumor uptake, excised tissue, 293","[2]; 0.5 h after injection, n = 3",0.11 ± 0.02 %ID/g
same,"tumor uptake, excised tissue, 293","[2]; 2 h after injection, n = 3–4",0.10 ± 0.05 %ID/g
same,"kidney uptake, PET",[3]; 0.5 h,18% ± 6%
same,"tumor uptake, PET, BxPC3","[3]; 0.5 h after injection, 2–3 MBq tail vein, nude mice, n = 4–5",1.3% ± 0.4%
same,"tumor signal, PET, BxPC3","[3]; 1 h after injection, 2–3 MBq tail vein",0.7 ± 0.3 % ID/g
same,"liver uptake, PET",[3]; time not printed at place (given beside the 0.5 h kidney values),0.9% ± 0.3%
same,tissue uptake at 1 h,[4]; kidney,7 ± 3 %ID/g
same,tissue uptake at 1 h,[4]; liver,0.3 ± 0.1 %ID/g
same,blood clearance half-time,[5],1.8 min
